Data as given in ChEMBL document CHEMBL1629493, “Synthesis and cytostatic activity of purine nucleosides derivatives of allofuranose” (Eur J Med Chem, 2010).

Key:
Type in all cases: functional, cell-based
MCF7 = assay: Cytostatic activity against human MCF7 cells after 96 hrs by colorimetric microculture assay; settings: MCF7, 96 h
In short: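 MCF-7 cells at 10⁴ per well, preincubated 24 h, then treated at 37 °C for 96 h with varying doses dissolved in DMSO alongside DMSO controls. Read-out: MTT colorimetry at 595 nm, viability as a fraction of control absorbance. IC50 fitted from concentration-effect curves; three experiments, mean with standard deviation.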

HeLa = assay: Cytostatic activity against human HeLa 229 cells after 48 hrs by colorimetric microculture assay
In short: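 HeLa-229 cells plated at 4 × 10³ per well and cultured 24 h before treatment at 37 °C for 48 h with varying doses in DMSO, DMSO controls included. MTT colour measured at 595 nm. Percent viability relative to control; IC50 from concentration-effect curves. Mean of three experiments, SD given.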

HL-60 = assay: Cytostatic activity against human HL60 cells after 24 hrs by colorimetric microculture assay; settings: HL-60, 24 h
In short: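 MTT assay: HL-60 cells seeded at 10⁴ per well, grown 24 h in culture medium, then exposed at 37 °C for 24 h to varying doses of compounds dissolved in DMSO, with DMSO controls. Absorbance read at 595 nm. Viability taken as treated over control absorbance. IC50 derived from concentration-effect curves; means of three experiments with standard deviation.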

SMILES | IC50 (MCF7) | IC50 (HeLa) | IC50 (HL-60)
CNc1nc(Cl)nc2c1ncn2[C@@H]1O[C@H]([C@H](O)CO)[C@@H](O)[C@H]1O | > 100 µM | > 100 µM | > 100 µM
CC(=O)O[C@H]1[C@@H](OC(C)=O)[C@H](n2cnc3c(Cl)nc(Cl)nc32)O[C@@H]1[C@H](O)CO | 36.3 µM | 36.3 µM | 45 µM
Nc1ncnc2c1ncn2[C@@H]1O[C@H]([C@H](O)CO)[C@@H](O)[C@H]1O | > 100 µM | > 100 µM | > 100 µM
CCOc1nc(Cl)nc2c1ncn2[C@@H]1O[C@H]([C@H](O)CO)[C@@H](O)[C@H]1O | > 100 µM | > 100 µM | > 100 µM
CC(=O)OC[C@@H](OC(C)=O)[C@H]1O[C@@H](n2cnc3c(Cl)ncnc32)[C@H](OC(C)=O)[C@@H]1OC(C)=O | > 100 µM | > 100 µM | 79.3 µM
OC[C@@H](O)[C@H]1O[C@@H](n2cnc3c(Cl)nc(Cl)nc32)[C@H](O)[C@@H]1O | 54.2 µM | 47.1 µM | > 100 µM
CNc1ncnc2c1ncn2[C@@H]1O[C@H]([C@H](O)CO)[C@@H](O)[C@H]1O | > 100 µM | > 100 µM | > 100 µM
CC(=O)OC[C@@H](OC(C)=O)[C@H]1O[C@@H](n2cnc3c(Cl)nc(Cl)nc32)[C@H](OC(C)=O)[C@@H]1OC(C)=O | 22.4 µM | 24.2 µM | 16.1 µM

Now from value to compound:

IC50 (MCF7) | IC50 (HeLa) | IC50 (HL-60) | SMILES
> 100 µM | > 100 µM | > 100 µM | Nc1nc(Cl)nc2c1ncn2[C@@H]1O[C@H]([C@H](O)CO)[C@@H](O)[C@H]1O
> 100 µM | > 100 µM | > 100 µM | CC(=O)OC[C@@H](OC(C)=O)[C@H]1O[C@@H](n2cnc3c(-c4ccccc4)ncnc32)[C@H](OC(C)=O)[C@@H]1OC(C)=O
> 100 µM | > 100 µM | > 100 µM | OC[C@@H](O)[C@H]1O[C@@H](n2cnc3c(-c4ccccc4)ncnc32)[C@H](O)[C@@H]1O
> 100 µM | > 100 µM | > 100 µM | CC(=O)OC[C@@H](OC(C)=O)[C@H]1O[C@@H](n2cnc3c(N)nc(Cl)nc32)[C@H](OC(C)=O)[C@@H]1OC(C)=O
> 100 µM | > 100 µM | > 100 µM | OC[C@@H](O)[C@H]1O[C@@H](n2cnc3c(Cl)ncnc32)[C@H](O)[C@@H]1O
